One sequence from paper PMC11579016 (Oncogenesis, 2024) can be followed below.

The target of experiment [1] is thrombin (Homo sapiens, UniProt P00734). Put plainly: Cleavage assay of SAPE-labeled ADAM9 bacteria with thrombin. It counts as biochemical. The conditions noted are these: 75 nM thrombin, 3 h, FACS. Summed up: (§1)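 ADAM9 substrate-displaying bacteria were subcultured 1:100 in LB for 45 min at 37 °C, induced with 0.04% arabinose for 1 h, then labeled with SAPE (final […]) for 1 h. 10^7 bacteria were incubated for 3 h with thrombin (final 75 nM) or dilutions of sonicated PANC-1 lysate, with PBS or reaction buffer as controls. After two PBS washes, SAPE-positive bacteria were counted by flow cytometry, with unlabeled bacteria as the negative control.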

The target in experiment [2] is rMMP9 (Homo sapiens, UniProt P14780). Kind of experiment: Cleavage assay of SAPE-labeled ADAM9 bacteria with rMMP9, alone or with S3304. It is filed as biochemical. The following applies: 200 nM rMMP9, 3 h, FACS.
Sequence of rMMP9 (P14780 94-707, species assumed): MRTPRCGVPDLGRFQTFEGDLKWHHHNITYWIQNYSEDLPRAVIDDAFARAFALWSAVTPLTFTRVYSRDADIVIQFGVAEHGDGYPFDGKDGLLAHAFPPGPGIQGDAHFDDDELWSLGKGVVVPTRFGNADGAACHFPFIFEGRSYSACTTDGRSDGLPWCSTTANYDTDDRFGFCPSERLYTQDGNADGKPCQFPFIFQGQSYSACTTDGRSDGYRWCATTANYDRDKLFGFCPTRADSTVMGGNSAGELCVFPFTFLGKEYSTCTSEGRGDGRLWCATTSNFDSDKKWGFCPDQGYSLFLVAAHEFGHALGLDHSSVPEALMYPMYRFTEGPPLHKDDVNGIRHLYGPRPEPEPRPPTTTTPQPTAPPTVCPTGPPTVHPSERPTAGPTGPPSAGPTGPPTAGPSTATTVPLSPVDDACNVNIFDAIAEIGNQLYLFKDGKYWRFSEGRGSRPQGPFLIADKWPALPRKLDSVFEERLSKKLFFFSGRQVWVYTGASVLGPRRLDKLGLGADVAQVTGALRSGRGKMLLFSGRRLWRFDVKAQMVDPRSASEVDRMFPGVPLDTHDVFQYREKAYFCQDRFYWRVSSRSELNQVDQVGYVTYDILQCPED
In experiment [3] the test system is PANC-1 lysate. Kind of experiment: Cleavage assay of SAPE-labeled ADAM9 bacteria with PANC-1 lysate. It is filed as biochemical, human. The following applies: highest PANC-1 lysate concentration, 3 h, FACS; dose-dependent. Summed up:
as §1

Turning to PLAQAVRSSK [ADAM9 substrate], in experiment [1], the “effect on fluorescence of SAPE-labeled ADAM9 bacteria” value is listed as “did not reduce fluorescence”. Also, the “effect on SAPE-positivity of ADAM9 bacteria” value in experiment [2] is reported as “greatly reduced SAPE-positivity”. Besides, the “ADAM9 substrate cleavage by PANC-1 lysate (loss of SAPE-positive bacteria)” value in experiment [3] is listed as “near-complete”.
